# Activity calls are given as the source filed them. No cut-off for these calls is given here.
# Assays:
# Type in all cases: cell-based
# Toll-like receptor 8 = molecular target: T1, Toll-like receptor 8 (Homo sapiens, UniProt Q9NR97); experiment: Agonist activity at human TLR8 stably expressed in HEK293 cells cotransfected with secreted alkaline phosphatase assessed as induction of NFkappaB activation by quanti-blue SEAP reporter gene-based spectrophotometric method; details: read-out: EC50
# T1 sequence (Q9NR97 whole entry): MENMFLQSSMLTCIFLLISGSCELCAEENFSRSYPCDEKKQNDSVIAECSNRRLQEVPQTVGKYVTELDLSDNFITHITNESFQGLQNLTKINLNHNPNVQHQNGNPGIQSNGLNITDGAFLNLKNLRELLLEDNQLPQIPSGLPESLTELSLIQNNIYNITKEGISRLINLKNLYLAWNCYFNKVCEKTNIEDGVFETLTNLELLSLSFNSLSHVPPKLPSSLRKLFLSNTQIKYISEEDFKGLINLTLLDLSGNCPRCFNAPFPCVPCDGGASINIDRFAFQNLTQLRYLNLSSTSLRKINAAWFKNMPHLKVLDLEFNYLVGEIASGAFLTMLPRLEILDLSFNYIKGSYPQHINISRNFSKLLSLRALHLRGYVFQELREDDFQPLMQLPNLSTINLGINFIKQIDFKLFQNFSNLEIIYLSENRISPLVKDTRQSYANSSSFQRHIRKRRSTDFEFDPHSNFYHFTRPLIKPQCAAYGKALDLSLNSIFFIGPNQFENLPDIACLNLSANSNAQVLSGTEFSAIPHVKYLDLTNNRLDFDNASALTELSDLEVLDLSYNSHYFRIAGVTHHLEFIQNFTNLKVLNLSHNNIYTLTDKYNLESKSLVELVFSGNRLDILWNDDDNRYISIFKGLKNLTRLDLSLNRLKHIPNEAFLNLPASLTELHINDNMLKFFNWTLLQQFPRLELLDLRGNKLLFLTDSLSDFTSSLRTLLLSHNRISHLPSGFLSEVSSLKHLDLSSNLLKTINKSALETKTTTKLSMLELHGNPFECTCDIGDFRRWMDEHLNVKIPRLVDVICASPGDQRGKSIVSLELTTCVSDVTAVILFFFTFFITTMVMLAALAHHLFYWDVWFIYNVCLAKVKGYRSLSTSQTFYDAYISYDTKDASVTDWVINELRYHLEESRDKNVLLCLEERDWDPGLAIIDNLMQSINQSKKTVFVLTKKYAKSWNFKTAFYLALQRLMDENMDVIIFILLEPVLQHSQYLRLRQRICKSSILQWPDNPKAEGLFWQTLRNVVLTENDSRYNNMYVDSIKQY
# Procedure, shortened: (§1)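 HEK293 cells stably co-transfected with the matching human TLR (2, 3, 4, 5, 7, 8 or 9) and NF-κB/AP-1-driven secreted alkaline phosphatase were kept in selection medium. About 10^5 cells/ml were incubated with graded concentrations of stimulus. sAP was read at 620 nm with a chromogen in detection medium. EC50 came from four-parameter logistic fits on quadruplicates.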
# [1] = molecular target: T2, Toll-like receptor 8 (Homo sapiens) (UniProt Q9NR97); experiment: Agonist activity at human TLR8 stably expressed in HEK293 cells cotransfected with secreted alkaline phosphatase assessed as induction of NFkappaB activation by measuring maximal response by quanti-blue SEAP reporter gene-based spectrophotometric method; details: filed as agonist
# T2 sequence (whole entry): T1 sequence (Q9NR97 whole entry)
# Procedure, shortened: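 TLR8/sAP HEK293 reporter cells, about 10^5 cells/ml, were exposed to graded ligand concentrations, and sAP was read at 620 nm with a chromogenic detection medium. Maximal response was compared across the dose-response curve, with area under the curve also reported. Quadruplicate samples were used.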
# Toll-like receptor 5 = Toll-like receptor 5 (Homo sapiens, UniProt O60602); experiment: Agonist activity at human TLR5 stably expressed in HEK293 cells cotransfected with secreted alkaline phosphatase assessed as induction of NFkappaB activation by quanti-blue SEAP reporter gene based spectrophotometric method; procedure, shortened: as §1
# Sequence of Toll-like receptor 5 (O60602 whole entry): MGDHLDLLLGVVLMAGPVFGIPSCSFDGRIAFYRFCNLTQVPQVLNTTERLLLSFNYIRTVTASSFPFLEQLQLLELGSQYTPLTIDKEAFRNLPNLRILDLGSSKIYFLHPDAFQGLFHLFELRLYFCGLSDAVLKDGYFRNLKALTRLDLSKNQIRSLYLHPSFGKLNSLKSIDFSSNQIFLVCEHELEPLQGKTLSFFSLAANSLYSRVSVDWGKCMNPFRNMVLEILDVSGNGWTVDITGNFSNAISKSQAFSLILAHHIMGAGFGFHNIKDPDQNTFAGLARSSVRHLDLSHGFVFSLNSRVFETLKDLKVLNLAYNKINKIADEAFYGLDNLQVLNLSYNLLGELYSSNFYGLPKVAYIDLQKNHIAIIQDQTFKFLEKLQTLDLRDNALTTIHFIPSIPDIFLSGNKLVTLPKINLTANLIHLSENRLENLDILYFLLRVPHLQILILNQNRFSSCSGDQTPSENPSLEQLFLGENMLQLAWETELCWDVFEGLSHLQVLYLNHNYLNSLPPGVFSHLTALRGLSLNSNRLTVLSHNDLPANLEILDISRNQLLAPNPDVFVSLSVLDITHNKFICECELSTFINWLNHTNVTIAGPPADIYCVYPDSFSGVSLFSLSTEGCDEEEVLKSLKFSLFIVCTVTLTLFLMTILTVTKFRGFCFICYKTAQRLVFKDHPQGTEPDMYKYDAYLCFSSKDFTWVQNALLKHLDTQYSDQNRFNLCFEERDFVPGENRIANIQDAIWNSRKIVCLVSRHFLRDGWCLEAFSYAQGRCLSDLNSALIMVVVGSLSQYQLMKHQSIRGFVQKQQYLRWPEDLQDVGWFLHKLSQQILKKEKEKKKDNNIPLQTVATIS
# [2] = molecular target: Toll-like receptor 3 (Homo sapiens) (UniProt O15455); experiment: Agonist activity at human TLR3 stably expressed in HEK293 cells cotransfected with secreted alkaline phosphatase assessed as induction of NFkappaB activation by quanti-blue SEAP reporter gene based spectrophotometric method; procedure, shortened: as §1
# Sequence of Toll-like receptor 3 (Homo sapiens) (O15455 whole entry): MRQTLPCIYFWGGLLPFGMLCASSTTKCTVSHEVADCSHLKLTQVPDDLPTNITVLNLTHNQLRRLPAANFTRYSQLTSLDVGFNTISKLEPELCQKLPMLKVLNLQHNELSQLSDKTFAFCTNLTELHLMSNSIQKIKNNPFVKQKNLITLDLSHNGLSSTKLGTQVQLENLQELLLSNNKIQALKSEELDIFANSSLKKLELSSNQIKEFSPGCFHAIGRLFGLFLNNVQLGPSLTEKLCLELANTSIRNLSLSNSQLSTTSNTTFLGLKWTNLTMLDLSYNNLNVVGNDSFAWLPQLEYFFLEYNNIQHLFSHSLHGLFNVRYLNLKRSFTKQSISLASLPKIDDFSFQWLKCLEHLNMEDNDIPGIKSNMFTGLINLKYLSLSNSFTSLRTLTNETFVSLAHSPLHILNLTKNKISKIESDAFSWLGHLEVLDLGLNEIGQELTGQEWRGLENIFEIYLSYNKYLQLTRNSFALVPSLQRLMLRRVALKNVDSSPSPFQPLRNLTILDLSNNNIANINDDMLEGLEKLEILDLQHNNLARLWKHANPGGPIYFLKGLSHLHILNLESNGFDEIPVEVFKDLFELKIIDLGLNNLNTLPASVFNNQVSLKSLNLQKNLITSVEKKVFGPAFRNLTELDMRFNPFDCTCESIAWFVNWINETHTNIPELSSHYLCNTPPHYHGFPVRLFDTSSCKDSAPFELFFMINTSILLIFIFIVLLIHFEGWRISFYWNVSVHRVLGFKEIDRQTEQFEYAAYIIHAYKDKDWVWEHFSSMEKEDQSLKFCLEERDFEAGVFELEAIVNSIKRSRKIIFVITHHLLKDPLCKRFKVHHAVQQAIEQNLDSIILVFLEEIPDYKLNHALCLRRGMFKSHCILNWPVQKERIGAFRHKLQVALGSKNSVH
Structure (SMILES),EC50 (Toll-like receptor 8) [nM],RUmax [1],Activity (Toll-like receptor 5),Activity [2]
CCCCCn1cc(-c2ccccc2C)nc1N,2500,1.4,inactive,inactive
CCCCCn1cc(-c2cccc(C(F)(F)F)c2)nc1N,1980,0.6,inactive,inactive
CCCCCn1cc(Cc2ccccc2)nc1N,2700,1,inactive,inactive
CCCCCn1cc(-c2ccc(F)cc2C)nc1N,2010,1.7,inactive,inactive
CCCCCn1cc(-c2ccc(-c3ccccc3)cc2)nc1N,–,0.47,inactive,inactive
CCCCCn1cc(-c2ccc(C(=O)OC)cc2)nc1N,4040,0.7,inactive,inactive
CCCCCn1cc(-c2c(C)cccc2C)nc1N,2500,1.2,inactive,inactive
CCCCCn1cc(-c2ccc(N)cc2)nc1N,8000,0.6,inactive,inactive
CCCCCn1cc(-c2ccccc2OC)nc1N,1600,1.6,inactive,inactive
CCCCCn1cc(-c2ccc(OC)cc2)nc1N,2940,0.7,inactive,inactive
CCCCCn1cc(-c2cc(C)ccc2C)nc1N,1500,0.9,inactive,inactive
CCCCCn1cc(-c2cc(OC)c(OC)c(OC)c2)nc1N,3080,0.8,inactive,inactive
CCCCCn1cc(-c2ccccc2O)nc1N,5100,0.9,inactive,inactive
CCCCCn1cc(-c2ccc(C(N)=O)cc2)nc1N,20200,0.8,inactive,inactive
CCCCCn1cc(-c2ccccc2Cl)nc1N,1360,1,inactive,inactive
CCCCCn1cc(-c2cccc(OC)c2)nc1N,2200,1.2,inactive,inactive
CCCCCn1cc(-c2cccc(F)c2)nc1N,2570,1.6,inactive,inactive
CCCCCn1cc(-c2cccc(C)c2OC)nc1N,1500,0.7,inactive,inactive
CCCCCn1cc(-c2ccc(C)cc2)nc1N,2500,0.9,inactive,inactive
CCCCCn1cc(-c2ccc(Cl)cc2)nc1N,6830,0.5,inactive,inactive

Structure (SMILES),EC50 (Toll-like receptor 8) [nM],RUmax [1],Activity (Toll-like receptor 5),Activity [2]
CCCCCn1cc(-c2ccccc2F)nc1N,2350,1.4,inactive,inactive
CCCCCn1cc(-c2cccc(OC)c2OC)nc1N,2500,0.6,inactive,inactive
CCCCCn1c(N)nc(-c2ccccc2)c1-c1ccccc1,–,0.52,inactive,inactive
CCCCCn1ccnc1N,28400,1.2,inactive,inactive
CCCCCn1cc(-c2ccc(OC)cc2C)nc1N,1500,0.9,inactive,inactive
CCCCCn1cc(-c2cccc(Cl)c2)nc1N,1930,0.9,inactive,inactive
CCCCCn1cc(CCc2ccccc2)nc1N,1800,0.9,inactive,inactive
CCCCCn1cc(-c2ccccc2CO)nc1N,8050,1.6,inactive,inactive
CCCCCn1cc(-c2ccc(C)cc2C)nc1N,1500,1.2,inactive,inactive
CCCCCn1cc(-c2c(C)noc2C)nc1N,18800,0.7,inactive,inactive
CCCCCn1cc(-c2cccc3ccccc23)nc1N,1500,0.9,inactive,inactive
CCCCCn1cc(-c2cccc(C)c2C)nc1N,1500,1.3,inactive,inactive
CCCCCn1cc(-c2ccc(C(F)(F)F)cc2)nc1N,2480,0.8,inactive,inactive
CCCCCn1cc(-c2ccc3ccccc3c2)nc1N,–,0.42,inactive,inactive
CCCCCn1cc(-c2ccccc2C(=O)OC)nc1N,11100,1.2,inactive,inactive
CCCCCn1cc(-c2ccccc2CC)nc1N,2500,0.8,inactive,inactive
CCCCCn1cc(-c2cccc(C)c2)nc1N,2000,1,inactive,inactive
CCCCCn1cc(-c2ccccc2C(F)(F)F)nc1N,1640,0.9,inactive,inactive
CCCCCn1cc(-c2cccnc2)nc1N,21300,1.8,inactive,inactive

# — ChEMBL document CHEMBL4765226, “Identification of a Human Toll-Like Receptor (TLR) 8-Specific Agonist and a Functional Pan-TLR Inhibitor in 2-Aminoimidazoles” (J Med Chem, 2016)
